Compound activity from PubChem.
A selection: hits, their analogues and other compounds. The true share with any hit is near 4.6%.
TAAR1 ag: agonists of human TAAR1; CHO RD-HGA16 TAAR1, Fluo-8 calcium fluorescence; vehicle wells 0%, saturating PEA agonist 100%; activation, % at 3 µM; 360,000 tested, 0.99% active;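 active means activation above the mean activation of all test compounds in the run plus 3 SD, cut at about 38% in these data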
Target sequence (Q96RJ0 whole entry, looked up): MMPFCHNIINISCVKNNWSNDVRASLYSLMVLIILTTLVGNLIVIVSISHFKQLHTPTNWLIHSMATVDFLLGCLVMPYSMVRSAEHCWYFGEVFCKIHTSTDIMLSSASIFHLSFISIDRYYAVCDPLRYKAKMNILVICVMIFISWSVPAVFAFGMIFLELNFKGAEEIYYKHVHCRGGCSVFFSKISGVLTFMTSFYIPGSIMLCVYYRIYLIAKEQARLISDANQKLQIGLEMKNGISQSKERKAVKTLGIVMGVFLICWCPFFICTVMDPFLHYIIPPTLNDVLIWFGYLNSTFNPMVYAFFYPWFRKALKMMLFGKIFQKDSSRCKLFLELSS
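Test system: RD-HGA16 (CHO) cells co-expressing Gα16 and hTAAR1 / Benchmarks: DMSO vehicle as 0%, PEA at EC100 as 100% / Repeats: no replicates (n 1) / Measure: % activation from peak over basal fluorescence ratio, DMSO-to-PEA scaled / Timing: 17-24 h plating, Fluo-8 75 min 37 °C, 30 min RT / Technique: kinetic Fluo-8 calcium fluorescence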
CHO parental Ca: counter-screen: ATP calcium response change in parental CHO cells; parental CHO-K1, ATP-induced calcium, Fluo-8 fluorescence; 330,000 tested, 0.63% active; inhibition, % at 5.6 µM;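 active means inhibition above that plate's mean sample inhibition plus 3 SD, cut at about 26% in these data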;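 further: 0% = ATP-challenged DMSO wells and 100% = DMSO wells without ATP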
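Test system: parental CHO cells; detection: calcium-sensitive Fluo-8 fluorescence; evaluation: percent inhibition of calcium signal; also added: ATP as calcium-mobilizing challenge; repeats: one well per compound; control set: ATP-challenged DMSO wells low, unchallenged DMSO wells high; compound: single nominal dose of 5.6 µM per compound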
OX1R antag-1: blocks the human orexin 1 receptor; OX1R-expressing cells, FRET antagonist read-out; O43613; 330,000 tested, 1.8% active; inhibition, % at 6.6 µM; AID 485270; in the data active means inhibition mostly above about 38%, no sharp cut-off; inactive means mostly below about 40%;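 further: 0% = agonist challenge alone and 100% = reference antagonist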
GPR7 antag: antagonists of human GPR7 (neuropeptides B/W receptor 1) | inhibition, % at 4.4 µM | P48145 | GPR7-expressing cells, fluorescence antagonist assay | 290,000 tested, 1.1% active; in the data active means inhibition above about 16%, passing the limit was not always enough;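 further: cells stimulated with the agonist NPW; 0% = agonist with vehicle and 100% = vehicle without agonist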
Target sequence (P48145 whole entry, looked up): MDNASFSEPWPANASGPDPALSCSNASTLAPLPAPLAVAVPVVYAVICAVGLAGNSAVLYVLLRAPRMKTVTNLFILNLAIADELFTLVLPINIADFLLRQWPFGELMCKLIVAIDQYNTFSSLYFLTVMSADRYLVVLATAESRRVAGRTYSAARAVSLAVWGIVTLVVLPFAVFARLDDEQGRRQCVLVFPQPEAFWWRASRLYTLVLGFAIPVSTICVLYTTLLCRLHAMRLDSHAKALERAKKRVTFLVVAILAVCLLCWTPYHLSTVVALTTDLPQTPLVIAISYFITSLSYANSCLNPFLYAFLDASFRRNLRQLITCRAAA
TAAR1 antagonist: antagonists of human TAAR1; Q96RJ0; CHO RD-HGA16 TAAR1, Fluo-8 calcium fluorescence, antagonist; inhibition, % at 3 µM; 360,000 tested, 1.5% active;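 active means inhibition above a per-plate cutoff, the mean inhibition of test compounds on that plate plus 3 SD, cut at about 49% in these data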;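 further: 0% = DMSO plus EC80 beta-PEA response and 100% = DMSO alone without agonist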
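Material: RD-HGA16 CHO cells with stable hTAAR1 and Gα16; Dosing: single nominal final test compound concentration of 3 µM; Schedule: seeding 17-24 h prior, 75-min 37 °C, 30-min RT dye loading; Detection: kinetic Fluo-8 calcium fluorescence measurement; Measure: % inhibition from peak post-agonist over basal fluorescence ratio; Benchmarks: vehicle and agonist controls.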
OX1R antag-2: human HCRTR1 antagonism; CHO/OX1R cells, Fluo-8 calcium fluorescence, orexin A; inhibition, % at 5 µM; 330,000 tested, 0.43% active;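 active means inhibition above its plate's threshold, mean inhibition of all tested compounds on the plate plus 3 SD, cut at about 37% in these data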;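 further: 0% = orexin A challenge wells and 100% = SB-334867-A antagonist wells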
TAAR1 nonsel count: nonselective antagonism, TAAR1 counter-screen | shares compounds with TAAR1 antagonist | counterscreen cell line, calcium fluorescence, antagonist mode | inhibition, % at 3 µM | 2,400 tested, 77% active | AID 651780; in the data active means inhibition above about 22%;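 further: CHO-Ga16 host cells stimulated with ATP at an EC80 level; 0% = agonist EC80 plus vehicle and 100% = vehicle without agonist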
TAAR1 ant conf: confirmation of human TAAR1 antagonists | shares compounds with TAAR1 antagonist | TAAR1-expressing cells, fluorescence antagonist read-out | inhibition, % at 3 µM | 2,400 tested, 40% active; in the data active means inhibition above about 49%;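 further: CHO-Ga16 host cells challenged with agonist PEA near its EC80; 0% = agonist at EC80 plus vehicle and 100% = vehicle with no agonist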
Ga16 nonsel ag: counter-screen for TAAR1 antagonists: nonselective Ga16 agonists. shares compounds with TAAR1 antagonist. Ga16-expressing cells, calcium fluorescence, agonist counterscreen. activation, % at 3 µM. 2,400 tested, 18% active. AID 651953; in the data active means activation above about 12%;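 further: 0% = vehicle wells and 100% = saturating stimulus response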
TAAR1 ag count: activates human TAAR1 in antagonist counter-screen; shares compounds with TAAR1 antagonist; hTAAR1 cell line, fluorescence activation, agonist mode; activation, % at 3 µM; 2,400 tested, 2% active; in the data active means activation above about 37%;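 further: CHO cells stably expressing TAAR1 with calcium dye readout; 0% = DMSO vehicle and 100% = full agonist response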
The depositor's hits bear a star; nt = not tested or not shown.

SMILES	TAAR1 ag	CHO parental Ca	OX1R antag-1	GPR7 antag	TAAR1 antagonist	OX1R antag-2	TAAR1 nonsel count	TAAR1 ant conf	Ga16 nonsel ag	TAAR1 ag count
COc1ccc(/C=C(\C#N)C(=O)c2c(C)[nH]c3ccccc23)cc1OC	5	-12	26	-4	59*	-18	17	32	2	3
O=C(CNC(=O)c1nc[nH]c1C(=O)NCc1ccccc1)OCc1ccccc1	16	-18	37	-6	67*	-19	37*	57*	5	7
CN1CCN(c2ncnc3c2c(-c2ccccc2)cn3-c2ccc(F)cc2)CC1	10	-14	0	5	60*	6	11	53*	9	28
CC(C(=O)O)N1C(=O)C2C3c4ccccc4C(c4ccccc43)[C@@H]2C1=O (stereo not given in full)	2	0	-4	-8	-7	-4	nt	nt	nt	nt
CCCCNc1c(-c2cccc(-c3cc(C(C)=O)cs3)c2)nc2ccc(C)cn12	15	-15	50	nt	68*	-13	36*	54*	7	5
CC1C(=O)N2CCCc3cc(S(=O)(=O)N(C)CCC#N)cc1c32 (stereo not given)	1	-6	5	2	-22	-10	nt	nt	nt	nt
COCCNc1nc(Nc2ccc(C#N)cc2)c2sccc2n1	8	nt	nt	nt	10	nt	nt	nt	nt	nt
COc1cc(NC(=O)Cc2ccccc2)cc(OC)c1	0	-3	32	0	9	-10	nt	nt	nt	nt
Cn1nc(C(=O)NNc2c(F)c(F)cc(F)c2F)c2ccccc2c1=O	18	-19	12	-5	-6	-30	nt	nt	nt	nt
O=C(O)COc1ccc(/C=N/NC(=O)/C(=C/C=C/c2ccccc2)NC(=O)c2ccccc2)cc1	0	-17	10	-13	7	-24	nt	nt	nt	nt
O=C(COC(=O)/C=C/c1cn(-c2ccccc2)nc1-c1ccc2c(c1)OCCO2)NC1CCS(=O)(=O)C1 (stereo not given)	14	20	19	-6	87*	27	40*	55*	8	7
O=C(N/N=C/c1cccc(OC(=O)c2ccccc2Cl)c1)c1cccnc1	14	-21	14	-6	54*	-16	21	33	9	12
Cc1ccccc1CN1CCN(C(=O)c2cc(-c3ccncc3)nc3ccccc23)CC1	12	-25	16	1	71*	-32	35*	46	9	9
Cc1c(C(=O)N2CCN(c3ccccc3)CC2)oc2c1C(=O)CC(C)(C)C2	11	-16	16	-18	67*	-15	30*	53*	8	7
CCOc1ccc(N(C(C)C(=O)N/N=C(\C)c2cccc(NC(=O)c3ccccc3)c2)S(C)(=O)=O)cc1 (stereo not given)	17	-16	46	12	54*	-3	29*	43	7	5
Cc1ccc(OCCC(=O)OCC(=O)Nc2ccc(C)cc2Cl)cc1	-2	-8	14	nt	-32	-16	nt	nt	nt	nt
c1ccc(C(c2ccccn2)c2ccccn2)cc1	-1	-2	21	-2	13	-8	nt	nt	nt	nt
CCN(CC)c1ccc(/C=N/NC(=O)c2cccc(S(=O)(=O)Nc3ccccc3OC)c2)cc1	5	-7	45	-12	3	-11	nt	nt	nt	nt
CCCc1c(C(=O)N/N=C/c2c[nH]c3ccccc23)nnn1-c1nonc1N	29	nt	nt	nt	63*	nt	32*	47	12*	12
CCc1ccc(NC(=O)CCC(=O)N2CCSc3ccccc32)cc1	6	2	17	-5	59*	-24	25*	40	6	4
COC(=O)C(c1ccccc1)C(CC(=O)c1ccccc1)c1ccccc1 (stereo not given)	-1	nt	nt	nt	76*	nt	14	32	2	-1
COc1cc2c(cc1OC)C1=C(C#N)CN(C3CCCCC3)CN1CC2	8	-19	7	-17	53*	-31	23*	34	10	7
CCOc1nc(-c2ccccc2Cl)ccc1C#N	6	-9	20	4	17	-14	nt	nt	nt	nt
COc1ccc(NC(=O)Nc2cccc3c2O[C@H](CN(C)C(=O)Nc2ccc4c(c2)OCO4)[C@@H](C)CN([C@H](C)CO)C3=O)cc1	17	-17	29	nt	65*	-6	33*	53*	5	6
COc1ccc(CN(C(=O)c2snc(C(N)=O)c2N)C(C)C(=O)NCc2ccc(F)cc2)cc1 (stereo not given)	14	6	37	-4	20	-9	nt	nt	nt	nt
SMILES	TAAR1 ag	CHO parental Ca	OX1R antag-1	GPR7 antag	TAAR1 antagonist	OX1R antag-2	TAAR1 nonsel count	TAAR1 ant conf	Ga16 nonsel ag	TAAR1 ag count
NC(=O)c1nsc(C(=O)N(c2ccccc2F)C(C(=O)NCc2ccccc2)c2ccc(O)cc2)c1N (stereo not given)	14	0	5	-9	78*	-2	36*	48	10	14
O=C(O)c1ccc(N2CCN(C(c3ccccc3)c3ccccc3)CC2)c([N+](=O)[O-])c1	0	4	-4	-12	30	-6	nt	nt	nt	nt
Cc1ccc(/C=N/NC(=O)CSc2nnc(-c3ccc(Cl)cc3)n2-c2ccc(Cl)cc2)o1	14	-23	7	-3	56*	-5	22*	52*	7	10
CCOC(=O)C1CCN(C(=O)CN2C(=O)COc3ccc(C(C)(C)C)cc32)CC1	2	-19	6	-2	6	-20	nt	nt	nt	nt
Cc1cc(C)c(C#N)c(SCc2nnc(-c3ccccc3[N+](=O)[O-])o2)n1	25	0	16	-3	9	-13	nt	nt	nt	nt
CCCCN1CC[C@H]2C=CC[C@@H](C(=O)Nc3ccc(Cl)c(C(F)(F)F)c3)[C@H]2C1=O	6	-7	44	nt	7	3	nt	nt	nt	nt
COc1ccc(CNC(=O)c2ccc3c(=O)n(CCCN4CCCC4=O)c(=S)[nH]c3c2)cc1	3	-13	14	-15	-2	-22	nt	nt	nt	nt
O=C(c1ccc(F)cc1)C1CCN(CCn2c(=S)[nH]c3ccccc3c2=O)CC1	nt	-17	15	-1	nt	-13	nt	nt	nt	nt
COC(=O)[C@@]1(Sc2ccc(C)cc2)CC(=O)N(c2ccccc2)[C@@H]1c1ccccc1	8	nt	nt	nt	95*	nt	39*	78*	7	8
COC(=O)c1ccc(NC(=O)c2cccc(N3C(=O)C4C5C=CC(C6CC56)C4C3=O)c2)cc1 (stereo not given)	13	-6	18	4	65*	-23	58*	75*	15*	12
CCOc1ccc(CCNC(=O)C2CCCN(S(=O)(=O)N3CC(C)CC(C)C3)C2)cc1OCC (stereo not given)	-1	-6	3	-9	-22	-19	nt	nt	nt	nt
